Reference: ChEMBL document CHEMBL4359929, “Piperidine and piperazine inhibitors of fatty acid amide hydrolase targeting excitotoxic pathology” (Bioorg Med Chem, 2019)
Activity calls are given as the source filed them. The calls are words filed in the database; no cut-off is given here.

Experiments:
Homo sapiens [1] = organism: Homo sapiens; test: Selectivity ratio of IC50 for human full length ABHD6 expressed in Escherichia coli cells to IC50 for human recombinant MBP-tagged FAAH expressed in Escherichia coli cells by fluorescence based assay
[2] = Stability in rat gastric fluid assessed as half life; assay type: ADME, tissue-based, Gastric juice
Outline: (§1)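 Stability assessed as half-life in human, rat and mouse plasma and gastric fluid, and in human, rat and mouse liver microsomal preparations.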

[3] = molecular target: Cannabinoid receptor 1 (Rattus norvegicus) (UniProt P20272); test: Displacement of [3H]CP55940 from CB1 receptor in rat brain by competition-equilibrium binding analysis; assay type: tissue-based
Outline: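 Rat brain membranes as CB1 source; competition-equilibrium binding against [3H]CP-55,940.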

[4] = molecular target: T1, Monoglyceride lipase (Rattus norvegicus) (UniProt Q8R431); test: Inhibition of MGL in rat brain membrane at 1 to 10 uM incubated for 30 mins followed by incubation with FP-Rh probe for 45 mins by ABPP assay; assay type: cell membranes
T1 sequence (whole entry): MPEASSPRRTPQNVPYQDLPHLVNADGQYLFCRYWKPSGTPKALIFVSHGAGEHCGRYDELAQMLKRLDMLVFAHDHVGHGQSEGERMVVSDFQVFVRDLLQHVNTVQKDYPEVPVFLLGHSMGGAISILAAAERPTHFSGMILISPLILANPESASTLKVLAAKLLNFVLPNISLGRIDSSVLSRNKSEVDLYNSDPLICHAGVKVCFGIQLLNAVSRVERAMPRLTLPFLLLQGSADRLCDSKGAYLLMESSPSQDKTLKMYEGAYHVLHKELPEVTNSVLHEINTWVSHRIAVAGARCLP
Outline: (§2)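 Gel-based competitive ABPP on rat brain membrane homogenates (10 mg/mL protein). Compound at 1 and 10 μM or DMSO for 30 min at room temperature, then 10 μM rhodamine-tagged fluorophosphonate probe for 45 min at room temperature. FAAH was run with a reference FAAH inhibitor at 10 μM as positive control. Serine hydrolase labelling read by in-gel fluorescence.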

[5] = molecular target: T2, Monoacylglycerol lipase ABHD6 (Rattus norvegicus) (UniProt Q5XI64); test: Inhibition of ABHD6 in rat brain membrane at 1 to 10 uM incubated for 30 mins followed by incubation with FP-Rh probe for 45 mins by ABPP assay; assay type: cell membranes; outline: as §2
T2 sequence (whole entry): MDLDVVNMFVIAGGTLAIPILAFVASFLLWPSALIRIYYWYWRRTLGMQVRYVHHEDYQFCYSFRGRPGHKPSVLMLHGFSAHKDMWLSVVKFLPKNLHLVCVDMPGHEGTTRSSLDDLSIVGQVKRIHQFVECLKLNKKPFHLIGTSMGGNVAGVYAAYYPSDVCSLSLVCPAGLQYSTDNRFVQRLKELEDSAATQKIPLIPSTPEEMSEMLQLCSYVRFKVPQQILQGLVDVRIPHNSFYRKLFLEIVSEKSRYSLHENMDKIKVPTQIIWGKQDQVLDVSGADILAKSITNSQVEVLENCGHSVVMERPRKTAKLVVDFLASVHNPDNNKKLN

[6] = molecular target: T3, Fatty-acid amide hydrolase 1 (Rattus norvegicus, UniProt P97612); test: Inhibition of rat recombinant His/GST-tagged FAAH expressed in Escherichia coli cells using AAMCA as substrate incubated for 15 mins followed by substrate addition and measured after every 20 mins for 4 hrs by fluorescence based assay
T3 sequence (P97612 whole entry): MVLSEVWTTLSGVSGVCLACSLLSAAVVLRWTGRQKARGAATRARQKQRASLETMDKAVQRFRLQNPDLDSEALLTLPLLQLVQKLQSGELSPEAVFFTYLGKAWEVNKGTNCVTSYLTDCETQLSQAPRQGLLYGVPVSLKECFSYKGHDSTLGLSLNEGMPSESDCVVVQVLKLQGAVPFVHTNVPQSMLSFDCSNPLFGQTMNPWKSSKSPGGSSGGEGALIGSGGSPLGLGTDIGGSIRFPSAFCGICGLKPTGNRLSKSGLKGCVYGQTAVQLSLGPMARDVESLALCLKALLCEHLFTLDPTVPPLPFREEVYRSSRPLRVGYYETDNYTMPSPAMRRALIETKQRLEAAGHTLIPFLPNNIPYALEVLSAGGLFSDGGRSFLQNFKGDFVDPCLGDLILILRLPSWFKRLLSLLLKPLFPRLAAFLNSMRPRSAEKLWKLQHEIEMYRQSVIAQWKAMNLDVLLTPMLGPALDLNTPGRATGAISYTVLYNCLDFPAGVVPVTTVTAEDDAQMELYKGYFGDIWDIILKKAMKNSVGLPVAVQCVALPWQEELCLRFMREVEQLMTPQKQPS
Outline: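 Fluorescent enzyme assay in throughput format. Human recombinant FAAH or purified rat FAAH used arachidonoyl 7-amino-4-methylcoumarin amide as substrate; human recombinant MGL was run by a similar fluorometric procedure.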

Homo sapiens [7] = organism: Homo sapiens; test: Selectivity ratio of IC50 for human recombinant His-tagged MGL expressed in Escherichia coli BL21 DE3 cells to IC50 for human recombinant MBP-tagged FAAH expressed in Escherichia coli cells by fluorescence based assay
[8] = Stability in mouse plasma assessed as half life; assay type: ADME, cell-free; outline: as §1
Rattus norvegicus = organism: Rattus norvegicus; test: Neuroprotective activity against Sprague-Dawley rat assessed as decrease in KA-induced seizure severity; assay type: functional, organism-based
Hippocampus [9] = test: (§3) Neuroprotective activity against Sprague-Dawley rat hippocampus assessed as decrease in KA-induced excitotoxicity by measuring increase in GluR1 level in dense neuropil at 3 to 30 uM preincubated for 1 hr followed by KA stimulation for 2 hrs in continued presence of compound followed by KA wash out and then further incubation with compound for 24 hrs by immunostaining analysis; assay type: functional, tissue-based
Outline: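 Same hippocampal slice kainic acid protocol (60 μM, 2 h, after 1 h pretreatment; 24 h recovery with compound). Fixed hippocampal tissue from each treatment group immunostained with anti-GluR1 (1:200).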

Hippocampus [10] = test: as §3, with “syn protein” for “GluR1”; assay type: functional, tissue-based

Cannabinoid receptor 1 (Rattus norvegicus), sequence (P20272 whole entry): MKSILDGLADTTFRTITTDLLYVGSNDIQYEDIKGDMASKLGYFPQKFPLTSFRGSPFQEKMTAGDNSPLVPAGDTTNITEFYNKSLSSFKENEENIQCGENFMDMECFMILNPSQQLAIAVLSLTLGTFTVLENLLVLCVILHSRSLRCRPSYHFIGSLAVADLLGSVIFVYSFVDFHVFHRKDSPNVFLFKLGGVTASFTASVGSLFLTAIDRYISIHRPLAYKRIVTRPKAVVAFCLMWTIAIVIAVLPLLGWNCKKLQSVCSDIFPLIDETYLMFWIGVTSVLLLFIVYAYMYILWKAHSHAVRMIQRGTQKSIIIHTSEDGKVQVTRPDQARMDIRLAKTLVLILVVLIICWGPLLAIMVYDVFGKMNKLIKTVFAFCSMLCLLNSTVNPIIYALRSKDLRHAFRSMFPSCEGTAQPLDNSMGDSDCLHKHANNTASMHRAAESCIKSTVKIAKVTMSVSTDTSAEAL

Row | SMILES | Ratio IC50 (Homo sapiens [1]) | half-life [2] [h] | Activity [3] | inhibition [4] | inhibition [5] | IC50 [6] [nM] | Ratio IC50 (Homo sapiens [7]) | half-life [8] [h] | Activity (Rattus norvegicus) | inhibition (Hippocampus [9]) | inhibition (Hippocampus [10])
1 | O=C(Oc1cccc(N2CCS(=O)(=O)CC2)c1)N1CCC(c2ccc(N3CCC3)cc2)CC1 | > 1000 | > 1 | inactive | inactive | inactive | 5.8 | > 1000 | > 1 | Active | Active | Active
2 | C[C@@H]1CN(c2ccc(F)cc2)CCN1C(=O)Oc1cccc(N2CCS(=O)(=O)CC2)c1 | > 1000 | > 1 | inactive | inactive | inactive | 6.3 | > 1000 | > 1 |  |  | 
